test system: 3Y1 cell line; assay: Concentration to inhibit growth of normal rat fibroblast cells (3Y1-B cells) after 72 h exposure; type: functional, cell-based; conditions: 3Y1, 72 h
Procedure, shortened: (§1)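 Cells precultured 24 h in DMEM with 10% fetal calf serum, then exposed to drug for 72 h. Viability read by MTT assay. IC50 taken as concentration giving 50% growth inhibition relative to control cultures.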

SMILES	IC50 [nM]
C[C@@H]1C[C@H]2O[C@@H]2\C=C/C=C/C(=N\OCC(=O)NCc2cccnc2)Cc2c(Cl)c(O)cc(O)c2C(=O)O1	670
C[C@@H]1C[C@H]2O[C@@H]2\C=C/C=C/C(=N\OCC(=O)NCCO)Cc2c(Cl)c(O)cc(O)c2C(=O)O1	2800
C[C@@H]1C[C@H]2O[C@@H]2\C=C/C=C/C(=N\OCC(=O)NCCc2cccn2C)Cc2c(Cl)c(O)cc(O)c2C(=O)O1	600
C[C@@H]1C[C@H]2O[C@@H]2\C=C/C=C/C(=N\OCC(=O)NC2CCCC2)Cc2c(Cl)c(O)cc(O)c2C(=O)O1	41
C[C@@H]1C[C@H]2O[C@@H]2\C=C/C=C/C(=N\OCC(=O)N2CCC(O)CC2)Cc2c(Cl)c(O)cc(O)c2C(=O)O1	> 3000
COC(=O)CNC(=O)CO\N=C1/C=C/C=C\[C@H]2O[C@@H]2C[C@@H](C)OC(=O)c2c(O)cc(O)c(Cl)c2C1	790
C[C@@H]1C[C@H]2O[C@@H]2\C=C/C=C/C(=N\OCC(=O)N2CCCCCC2)Cc2c(Cl)c(O)cc(O)c2C(=O)O1	< 4.1
C[C@@H]1C[C@H]2O[C@@H]2\C=C/C=C/C(=N\OCC(=O)N2CCCC2)Cc2c(Cl)c(O)cc(O)c2C(=O)O1	55
C[C@@H]1C[C@H]2O[C@@H]2\C=C/C=C/C(=N\OCC(=O)N2CCOCC2)Cc2c(Cl)c(O)cc(O)c2C(=O)O1	310
CCOCCNC(=O)CO\N=C1/C=C/C=C\[C@H]2O[C@@H]2C[C@@H](C)OC(=O)c2c(O)cc(O)c(Cl)c2C1	390
CCN(CC)c1ccc(NC(=O)CO\N=C2/C=C/C=C\[C@H]3O[C@@H]3C[C@@H](C)OC(=O)c3c(O)cc(O)c(Cl)c3C2)cc1	490
C[C@@H]1C[C@H]2O[C@@H]2\C=C/C=C/C(=N\OCC(=O)N2CCC(N3CCCCC3)CC2)Cc2c(Cl)c(O)cc(O)c2C(=O)O1	> 3000

test system: not listed separately; assay: Concentration to inhibit growth of normal rat K-ras-transformed cells (KNRK 5.2 cells) after 72 hr exposure; type: functional; conditions: not given; procedure, shortened: as §1

SMILES	IC50 [nM]
C[C@@H]1C[C@H]2O[C@@H]2\C=C/C=C/C(=N\OCC(=O)NCc2cccnc2)Cc2c(Cl)c(O)cc(O)c2C(=O)O1	480
C[C@@H]1C[C@H]2O[C@@H]2\C=C/C=C/C(=N\OCC(=O)NCCO)Cc2c(Cl)c(O)cc(O)c2C(=O)O1	2200
C[C@@H]1C[C@H]2O[C@@H]2\C=C/C=C/C(=N\OCC(=O)NCCc2cccn2C)Cc2c(Cl)c(O)cc(O)c2C(=O)O1	380
C[C@@H]1C[C@H]2O[C@@H]2\C=C/C=C/C(=N\OCC(=O)NC2CCCC2)Cc2c(Cl)c(O)cc(O)c2C(=O)O1	45
C[C@@H]1C[C@H]2O[C@@H]2\C=C/C=C/C(=N\OCC(=O)N2CCC(O)CC2)Cc2c(Cl)c(O)cc(O)c2C(=O)O1	> 3000
COC(=O)CNC(=O)CO\N=C1/C=C/C=C\[C@H]2O[C@@H]2C[C@@H](C)OC(=O)c2c(O)cc(O)c(Cl)c2C1	570
C[C@@H]1C[C@H]2O[C@@H]2\C=C/C=C/C(=N\OCC(=O)N2CCCCCC2)Cc2c(Cl)c(O)cc(O)c2C(=O)O1	6.4
C[C@@H]1C[C@H]2O[C@@H]2\C=C/C=C/C(=N\OCC(=O)N2CCCC2)Cc2c(Cl)c(O)cc(O)c2C(=O)O1	39
C[C@@H]1C[C@H]2O[C@@H]2\C=C/C=C/C(=N\OCC(=O)N2CCOCC2)Cc2c(Cl)c(O)cc(O)c2C(=O)O1	340
CCOCCNC(=O)CO\N=C1/C=C/C=C\[C@H]2O[C@@H]2C[C@@H](C)OC(=O)c2c(O)cc(O)c(Cl)c2C1	230
CCN(CC)c1ccc(NC(=O)CO\N=C2/C=C/C=C\[C@H]3O[C@@H]3C[C@@H](C)OC(=O)c3c(O)cc(O)c(Cl)c3C2)cc1	240
C[C@@H]1C[C@H]2O[C@@H]2\C=C/C=C/C(=N\OCC(=O)N2CCC(N3CCCCC3)CC2)Cc2c(Cl)c(O)cc(O)c2C(=O)O1	> 3000

test system: NRK; assay: Concentration to inhibit growth of normal rat kidney epithelial cells (NRK cells) after 72 hr exposure; type: functional, cell-based; conditions: not given; procedure, shortened: as §1

SMILES	IC50 [nM]
C[C@@H]1C[C@H]2O[C@@H]2\C=C/C=C/C(=N\OCC(=O)NCc2cccnc2)Cc2c(Cl)c(O)cc(O)c2C(=O)O1	510
C[C@@H]1C[C@H]2O[C@@H]2\C=C/C=C/C(=N\OCC(=O)NCCO)Cc2c(Cl)c(O)cc(O)c2C(=O)O1	> 3000
C[C@@H]1C[C@H]2O[C@@H]2\C=C/C=C/C(=N\OCC(=O)NCCc2cccn2C)Cc2c(Cl)c(O)cc(O)c2C(=O)O1	1200
C[C@@H]1C[C@H]2O[C@@H]2\C=C/C=C/C(=N\OCC(=O)NC2CCCC2)Cc2c(Cl)c(O)cc(O)c2C(=O)O1	41
C[C@@H]1C[C@H]2O[C@@H]2\C=C/C=C/C(=N\OCC(=O)N2CCC(O)CC2)Cc2c(Cl)c(O)cc(O)c2C(=O)O1	> 3000
COC(=O)CNC(=O)CO\N=C1/C=C/C=C\[C@H]2O[C@@H]2C[C@@H](C)OC(=O)c2c(O)cc(O)c(Cl)c2C1	700
C[C@@H]1C[C@H]2O[C@@H]2\C=C/C=C/C(=N\OCC(=O)N2CCCCCC2)Cc2c(Cl)c(O)cc(O)c2C(=O)O1	7.3
C[C@@H]1C[C@H]2O[C@@H]2\C=C/C=C/C(=N\OCC(=O)N2CCCC2)Cc2c(Cl)c(O)cc(O)c2C(=O)O1	34
C[C@@H]1C[C@H]2O[C@@H]2\C=C/C=C/C(=N\OCC(=O)N2CCOCC2)Cc2c(Cl)c(O)cc(O)c2C(=O)O1	340
CCOCCNC(=O)CO\N=C1/C=C/C=C\[C@H]2O[C@@H]2C[C@@H](C)OC(=O)c2c(O)cc(O)c(Cl)c2C1	260
CCN(CC)c1ccc(NC(=O)CO\N=C2/C=C/C=C\[C@H]3O[C@@H]3C[C@@H](C)OC(=O)c3c(O)cc(O)c(Cl)c3C2)cc1	520
C[C@@H]1C[C@H]2O[C@@H]2\C=C/C=C/C(=N\OCC(=O)N2CCC(N3CCCCC3)CC2)Cc2c(Cl)c(O)cc(O)c2C(=O)O1	3000

test system: not listed separately; assay: Concentration to inhibit growth of v-src-transformed cells (SR-3Y1 cells) after 72 h exposure; type: functional; conditions: Rattus norvegicus, SR3Y1, 72 h; procedure, shortened: as §1

SMILES	IC50 [nM]
C[C@@H]1C[C@H]2O[C@@H]2\C=C/C=C/C(=N\OCC(=O)NCc2cccnc2)Cc2c(Cl)c(O)cc(O)c2C(=O)O1	290
C[C@@H]1C[C@H]2O[C@@H]2\C=C/C=C/C(=N\OCC(=O)NCCO)Cc2c(Cl)c(O)cc(O)c2C(=O)O1	1500
C[C@@H]1C[C@H]2O[C@@H]2\C=C/C=C/C(=N\OCC(=O)NCCc2cccn2C)Cc2c(Cl)c(O)cc(O)c2C(=O)O1	84
C[C@@H]1C[C@H]2O[C@@H]2\C=C/C=C/C(=N\OCC(=O)NC2CCCC2)Cc2c(Cl)c(O)cc(O)c2C(=O)O1	9.8
C[C@@H]1C[C@H]2O[C@@H]2\C=C/C=C/C(=N\OCC(=O)N2CCC(O)CC2)Cc2c(Cl)c(O)cc(O)c2C(=O)O1	> 3000
COC(=O)CNC(=O)CO\N=C1/C=C/C=C\[C@H]2O[C@@H]2C[C@@H](C)OC(=O)c2c(O)cc(O)c(Cl)c2C1	240
C[C@@H]1C[C@H]2O[C@@H]2\C=C/C=C/C(=N\OCC(=O)N2CCCCCC2)Cc2c(Cl)c(O)cc(O)c2C(=O)O1	< 4.1
C[C@@H]1C[C@H]2O[C@@H]2\C=C/C=C/C(=N\OCC(=O)N2CCCC2)Cc2c(Cl)c(O)cc(O)c2C(=O)O1	20
C[C@@H]1C[C@H]2O[C@@H]2\C=C/C=C/C(=N\OCC(=O)N2CCOCC2)Cc2c(Cl)c(O)cc(O)c2C(=O)O1	130
CCOCCNC(=O)CO\N=C1/C=C/C=C\[C@H]2O[C@@H]2C[C@@H](C)OC(=O)c2c(O)cc(O)c(Cl)c2C1	93
CCN(CC)c1ccc(NC(=O)CO\N=C2/C=C/C=C\[C@H]3O[C@@H]3C[C@@H](C)OC(=O)c3c(O)cc(O)c(Cl)c3C2)cc1	100
C[C@@H]1C[C@H]2O[C@@H]2\C=C/C=C/C(=N\OCC(=O)N2CCC(N3CCCCC3)CC2)Cc2c(Cl)c(O)cc(O)c2C(=O)O1	> 3000

target: Proto-oncogene tyrosine-protein kinase Src (Rattus norvegicus, UniProt Q9WUD9); assay: Inhibition of v-Src tyrosine kinase autophosphorylation in SR3Y1 cells after 15 hr exposure; type: cell-based; conditions: not given
Procedure, shortened: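 SR-3Y1 cells exposed to drug 15 h, lysed on ice 20 min in Tris pH 7.5 RIPA-type buffer with protease inhibitors and 1 mM vanadate. Equal-protein lysates run on SDS-PAGE, blotted with anti-phosphotyrosine antibody, HRP secondary, ECL detection. IC50 = concentration halving tyrosine phosphorylation.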

SMILES	IC50 [nM]
C[C@@H]1C[C@H]2O[C@@H]2\C=C/C=C/C(=N\OCC(=O)NCc2cccnc2)Cc2c(Cl)c(O)cc(O)c2C(=O)O1	> 1000
C[C@@H]1C[C@H]2O[C@@H]2\C=C/C=C/C(=N\OCC(=O)NCCO)Cc2c(Cl)c(O)cc(O)c2C(=O)O1	> 1000
C[C@@H]1C[C@H]2O[C@@H]2\C=C/C=C/C(=N\OCC(=O)NCCc2cccn2C)Cc2c(Cl)c(O)cc(O)c2C(=O)O1	> 1000
C[C@@H]1C[C@H]2O[C@@H]2\C=C/C=C/C(=N\OCC(=O)NC2CCCC2)Cc2c(Cl)c(O)cc(O)c2C(=O)O1	14
COC(=O)CNC(=O)CO\N=C1/C=C/C=C\[C@H]2O[C@@H]2C[C@@H](C)OC(=O)c2c(O)cc(O)c(Cl)c2C1	360
C[C@@H]1C[C@H]2O[C@@H]2\C=C/C=C/C(=N\OCC(=O)N2CCCCCC2)Cc2c(Cl)c(O)cc(O)c2C(=O)O1	67
C[C@@H]1C[C@H]2O[C@@H]2\C=C/C=C/C(=N\OCC(=O)N2CCCC2)Cc2c(Cl)c(O)cc(O)c2C(=O)O1	70
C[C@@H]1C[C@H]2O[C@@H]2\C=C/C=C/C(=N\OCC(=O)N2CCOCC2)Cc2c(Cl)c(O)cc(O)c2C(=O)O1	140
CCOCCNC(=O)CO\N=C1/C=C/C=C\[C@H]2O[C@@H]2C[C@@H](C)OC(=O)c2c(O)cc(O)c(Cl)c2C1	> 1000
CCN(CC)c1ccc(NC(=O)CO\N=C2/C=C/C=C\[C@H]3O[C@@H]3C[C@@H](C)OC(=O)c3c(O)cc(O)c(Cl)c3C2)cc1	< 10
